Reference: ChEMBL document CHEMBL3297688, “New orally active dual enkephalinase inhibitors (DENKIs) for central and peripheral pain treatment” (J Med Chem, 2014)
Activity calls are given as the source filed them.

What was measured:
Mus musculus [1] = test: Antinociceptive activity in OF1 mouse acute central pain model at 20 mg/kg, iv after 10 mins by hot plate test relative to vehicle-treated control; type: functional
Summary of the method: (§1)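 Male OF1 mice, iv dosing in water/mannitol (50 mg/mL) vehicle. Hot plate at 52 ± 1 °C read 10 min post-injection. Jump latency with a 240 s cutoff, expressed as % MPE. n = 10 per group. ANOVA with Newman–Keuls or Bonferroni tests versus vehicle.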

Mus musculus [2] = test: Antinociceptive activity in OF1 mouse acute central pain model at 150 mg/kg, po administered with EtOH/PEG400/water after 40 mins by hot plate test relative to vehicle-treated control; type: functional
Summary of the method: (§2)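 Oral gavage in male OF1 mice, vehicle EtOH/PEG400/H2O (10/40/50); 150 mg/kg for single-dose lines. Hot plate (52 ± 1 °C) jump latency read at 20, 40 and 60 min, 240 s cutoff, % MPE. […] ANOVA + Newman–Keuls or Bonferroni.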

Mus musculus [3] = test: Antinociceptive activity in OF1 mouse acute central pain model at 150 mg/kg, po administered with EtOH/PEG400/water after 20 mins by hot plate test relative to vehicle-treated control; type: functional; summary of the method: as §2
Mus musculus [4] = test: Antinociceptive activity in OF1 mouse acute central pain model at 150 mg/kg, po administered with EtOH/PEG400/water after 60 mins by hot plate test relative to vehicle-treated control; type: functional; summary of the method: as §2
Mus musculus [5] = test: Activity in OF1 mouse acute central pain model at 10 mg/kg, iv administered as single dose by hot plate test; type: functional, organism-based; set-up: dose 10 mg/kg
Mus musculus [6] = test: Activity in OF1 mouse acute central pain model at 150 mg/kg, po administered as single dose by hot plate test; type: functional, organism-based; set-up: dose 150 mg/kg
Summary of the method: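 Hot plate at 52 ± 1 °C, male OF1 mice. Single oral dose of 150 mg/kg. Jump latency recorded with a 240 s cutoff and converted to % MPE against control latency.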

Mus musculus [7] = test: Antinociceptive activity in po dosed CD1 mouse after 45 mins by hot plate test; type: functional; settings: 0.75 h
Mus musculus [8] = test: Antinociceptive activity in iv dosed CD1 mouse administered with EtOH/cremophor/water after 10 mins by hot plate test; type: functional
Mus musculus [9] = test: Antinociceptive activity in OF1 mouse acute central pain model at 10 mg/kg, iv administered with EtOH/Tween80/water after 10 mins by hot plate test relative to vehicle-treated control; type: functional
Summary of the method: (§3)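 Male OF1 mice dosed iv in ethanol/Tween80/water (1/1/8). Jump latency on a 52 ± 1 °C hot plate (240 s cutoff) read 10 min after injection, expressed as mean % MPE ± SEM. n = 18–21 per group for dose–response, n = 8 for 10 mg/kg comparisons. ED50 taken from dose–response. ANOVA + Bonferroni.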

Mus musculus [10] = test: Antinociceptive activity in OF1 mouse persistent pain model assessed as reduction of formalin-induced paw licking at 50 mg/kg, po administered with EtOH/methyl cellulose in water 30 mins prior to formalin challenge measured after 1 to 5 mins relative to vehicle-treated control; type: functional; set-up: scale not given: the % may be the effect or the level left
Summary of the method: (§4)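 Male OF1 mice gavaged with 50 mg/kg in ethanol/methylcellulose 0.5% in water (1.5/98.5), 30 or 90 min before a plantar sc injection of 5% formalin (20 μL in saline). Licking time recorded over 0–5 min (early phase). n = 5–7 per group. ANOVA + Bonferroni versus vehicle.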

Mus musculus [11] = test: Antinociceptive activity in OF1 mouse persistent pain model assessed as reduction of formalin-induced paw licking at 50 mg/kg, po administered with EtOH/methyl cellulose in water 90 mins prior to formalin challenge measured after 1 to 5 mins relative to vehicle-treated control; type: functional; set-up: scale not given: the % may be the effect or the level left; summary of the method: as §4
Mus musculus [12] = test: Antinociceptive activity in OF1 mouse acute central pain model assessed as time duration of action at 150 mg/kg, po administered with EtOH/PEG400/water after 20 to 60 mins by hot plate test relative to vehicle-treated control; type: functional; summary of the method: as §2
Mus musculus [13] = test: Antiallodynic activity in OF1 mouse neuropathic pain model assessed as increase in partial sciatic nerve ligation-induced reduction of threshold for paw withdrawal at 25 mg/kg, po after 20 mins by von frey test relative to vehicle-treated control; type: functional; set-up: scale not given: the % may be the effect or the level left
Summary of the method: (§5)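 Partial ligation of 33–50% of the sciatic nerve in male OF1 mice; sham mice operated without ligation. Tested days 10–20 post-surgery, before and 20 min after 25 mg/kg po. Mechanical threshold by von Frey filaments; thermal latency by plantar test (8–10 s baseline, 20 s cutoff, mean of three trials at 5 min intervals). Ipsilateral and contralateral paws tested. n = 6–9 per group.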

Mus musculus [14] = test: Antinociceptive activity in OF1 mouse acute central pain model at 10 mg/kg, iv after 10 mins by hot plate test relative to vehicle-treated control; type: functional
Rattus norvegicus [15] = test: Prodrug activation in rat plasma at 200 mg, po after 30 mins by LC/MS/MS analysis; settings: 0.5 h
Rattus norvegicus [16] = test: Antinociceptive activity in Sprague-Dawley rat acute centrospinal nociception model at 100 mg/kg, po after 20 mins by tail flick test relative to vehicle-treated control; type: functional
Mus musculus [17] = test: Antinociceptive activity in OF1 mouse acute central pain model assessed as jump latency at 10 mg/kg, iv after 10 mins by hot plate test relative to vehicle-treated control in presence of naloxone; type: functional, organism-based; set-up: dose 10 mg/kg
Summary of the method: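 Naloxone 0.5 mg/kg given sc before the test compound (10 mg/kg iv) in male OF1 mice. Hot plate (52 ± 1 °C) jump latency measured, 240 s cutoff. n = 7–10 per group. ANOVA followed by Bonferroni versus vehicle and versus drug alone.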

Mus musculus [18] = test: Antinociceptive activity in OF1 mouse acute central pain model assessed as time duration of action at 40 mg/kg, iv administered with water/mannitol after 10 mins by hot plate test relative to vehicle-treated control; type: functional
Mus musculus [19] = test: Antinociceptive activity in iv dosed OF1 mouse acute central pain model assessed as jump latency administered with water/mannitol after 10 mins by hot plate test relative to vehicle-treated control; type: functional; summary of the method: as §1
Mus musculus [20] = test: Antinociceptive activity in OF1 mouse acute central pain model at 40 mg/kg, iv after 10 mins by hot plate test relative to vehicle-treated control; type: functional; summary of the method: as §1
Mus musculus [21] = test: Antinociceptive activity in po dosed OF1 mouse acute central pain model administered with EtOH/PEG400/water after 20 mins by hot plate test relative to vehicle-treated control; type: functional; summary of the method: as §2
Rattus norvegicus [22] = test: Antinociceptive activity in iv dosed Sprague-Dawley rat acute centrospinal nociception model administered with EtOH/Tween80/water after 10 to 20 mins by tail flick test relative to vehicle-treated control; type: functional, organism-based; settings: TDE = time-dependent effect
Mus musculus [23] = test: Antihyperalgesic activity in OF1 mouse neuropathic pain model assessed as increase in partial sciatic nerve ligation-induced reduction in thermal threshold at 25 mg/kg, po by plantar test relative to vehicle-treated control; type: functional, organism-based; set-up: dose 25 mg/kg; summary of the method: as §5
Mus musculus [24] = test: Antinociceptive activity in iv dosed OF1 mouse acute central pain model assessed as jump latency administered with EtOH/Tween80/water after 10 mins by hot plate test relative to vehicle-treated control; type: functional; summary of the method: as §3
Rattus norvegicus [25] = test: Antinociceptive activity in Sprague-Dawley rat acute centrospinal nociception model at 20 mg/kg, iv administered with EtOH/Tween80/water after 10 mins by tail flick test relative to vehicle-treated control
Mus musculus [26] = test: Antinociceptive activity in OF1 mouse acute central pain model at 60 mg/kg, iv after 10 mins by hot plate test relative to vehicle-treated control; type: functional; summary of the method: as §1

`CSCC[C@H](N)CSSCC(Cc1ccsc1)C(=O)N[C@@H](C)C(=O)OC[C@H](COC(C)=O)OC(C)=O` (stereo partly drawn) was tested, and the Activity (Mus musculus [1]) was 29%.
`CSCC[C@H](N)CSSCC(Cc1ccsc1)C(=O)N[C@@H](C)C(=O)OCCS(C)(=O)=O` (stereo partly drawn) gave an Activity (Mus musculus [1]) of 22%.
In the case of `CCOC(=O)OC(OC(=O)CNC(=O)[C@@H](CSSC[C@@H](N)CCSC)Cc1ccccc1)C1CCCCC1` (stereo partly drawn), the Activity (Mus musculus [2]) was 3%, the Activity (Mus musculus [3]) was 17% and the Activity (Mus musculus [4]) was 8%.
In the case of `CSCC[C@H](N)CSSC[C@@H](Cc1ccccc1)C(=O)NCC(=O)O`, the Activity (Mus musculus [5]) was “inactive” and the Activity (Mus musculus [6]) was “inactive”.
With `CSCC[C@H](N)CSSCC(Cc1ccsc1)C(=O)N[C@@H](C)C(=O)OC(CO)CO` (stereo partly drawn) the Activity (Mus musculus [1]) was 22%.
In the case of `CCC(=O)OC(OC(=O)CNC(=O)[C@@H](CSSC[C@@H](N)CCSC)Cc1ccccc1)C1CCCCC1` (stereo partly drawn), the Activity (Mus musculus [2]) was 10%, the Activity (Mus musculus [3]) was 8% and the Activity (Mus musculus [4]) was 12%.
Compound `CCOC(=O)COC(=O)[C@H](C)NC(=O)C(CSSC[C@@H](N)CCSC)Cc1ccsc1` (stereo partly drawn) has an Activity (Mus musculus [1]) of 32%.
In the case of `CSCC[C@H](N)CSSCC(Cc1ccsc1)C(=O)N[C@@H](C)C(=O)OC(COC(C)=O)COC(C)=O` (stereo partly drawn), the Activity (Mus musculus [1]) was 40%.
For `CSCC[C@H](N)CSSC[C@@H](Cc1ccccc1)C(=O)N[C@@H](C)C(=O)OCc1ccccc1`, the ED50 (Mus musculus [7]) was 410 mg/kg and the ED50 (Mus musculus [8]) was 3 mg/kg.
With `CSCC[C@H](N)CSSC[C@@H](Cc1ccccc1)C(=O)N[C@H](C(=O)O)[C@@H](C)O` the Activity (Mus musculus [5]) was “inactive” and the Activity (Mus musculus [6]) was “inactive”.
In the case of `CCC(=O)OC(OC(=O)CNC(=O)[C@@H](CSSC[C@@H](N)CCSC)Cc1ccccc1)C(C)C` (stereo partly drawn), the Activity (Mus musculus [2]) was 24%, the Activity (Mus musculus [3]) was 32% and the Activity (Mus musculus [4]) was 8%.
`CCOC(=O)OC(C)OC(=O)CNC(=O)[C@@H](CSSC[C@@H](N)CC[S+](C)[O-])Cc1ccccc1.O=CO` (stereo partly drawn) showed an Activity (Mus musculus [9]) of 30%, an Activity (Mus musculus [10]) of 54% and an Activity (Mus musculus [11]) of 41%.
For `CCOC(=O)OC(C)OC(=O)[C@H](C)NC(=O)C(CSSC[C@@H](N)CCSC)Cc1ccsc1` (stereo partly drawn), the Activity (Mus musculus [1]) was 44%.
`CCOC(=O)OC(C)OC(=O)CNC(=O)[C@@H](CSSC[C@@H](N)CCSC)Cc1ccccc1.O=CO` (stereo partly drawn) was tested, and the Time (Mus musculus [12]) was <1 h, the Activity (Mus musculus [13]) was 51% and the Activity (Mus musculus [14]) was 35%. It also gave a Drug metabolism (Rattus norvegicus [15]) of 98%, an Activity (Mus musculus [2]) of 28% and an Activity (Rattus norvegicus [16]) of 10%. For the same compound, the Activity (Mus musculus [17]) was “inactive”, the Time (Mus musculus [18]) was <40 min and the Activity (Mus musculus [3]) was 58%. The Activity (Mus musculus [1]) was 58%, the Activity (Mus musculus [19]) was “Dose-dependent effect” and the ED50 (Mus musculus [19]) was 16 mg/kg. The Activity (Mus musculus [20]) was 97%, the Activity (Mus musculus [4]) was 7% and the ED50 (Mus musculus [21]) was 133 mg/kg. The Activity (Mus musculus [9]) was 78%, the Activity (Mus musculus [10]) was 41% and the Activity (Mus musculus [11]) was 41%. For the same compound, the Activity (Rattus norvegicus [22]) was “tde”, the Activity (Mus musculus [23]) was “Active” and the Activity (Mus musculus [24]) was “Dose-dependent effect”. It also gave an ED50 (Mus musculus [24]) of 4.5 mg/kg and an Emax at 20 mg/kg (Rattus norvegicus [25]) of 40%.
With `CSCC[C@H](N)CSSCC(Cc1ccsc1)C(=O)N[C@@H](C)C(=O)O` (stereo partly drawn) the Activity (Mus musculus [5]) was “inactive” and the Activity (Mus musculus [6]) was “inactive”.
With `C[S+]([O-])CC[C@H](N)CSSC[C@@H](Cc1ccccc1)C(=O)NCC(=O)O` (stereo partly drawn) the Activity (Mus musculus [5]) was “inactive” and the Activity (Mus musculus [6]) was “inactive”.
`CCOC(=O)OC(C)OC(=O)[C@@H](NC(=O)[C@@H](CSSC[C@@H](N)CCSC)Cc1ccccc1)C(C)O` (stereo partly drawn) gave an Activity (Mus musculus [1]) of 29%, an Activity (Mus musculus [20]) of 61% and an Activity (Mus musculus [26]) of 84%.
Compound `CSCC[C@H](N)CSSCC(Cc1ccsc1)C(=O)N[C@@H](C)C(=O)OC[C@H]1O[C@@H](O)[C@H](O)[C@@H](O)[C@@H]1O` (stereo partly drawn) has an Activity (Mus musculus [1]) of 10%.
Compound `CCOC(=O)OC(OC(=O)CNC(=O)[C@@H](CSSC[C@@H](N)CCSC)Cc1ccccc1)C(C)C` (stereo partly drawn) has an Activity (Mus musculus [2]) of 18%, an Activity (Mus musculus [3]) of 46% and an Activity (Mus musculus [4]) of 0%.
